# Measurements as given in ChEMBL document CHEMBL4270642, “Boronic ester-linked macrocyclic lipopeptides as serine protease inhibitors targeting Escherichia coli type I signal peptidase” (Eur J Med Chem, 2018).
# Square brackets hold non-standard residues; d marks the D form. Peptide text beside a SMILES is read from it. * marks the point of attachment. Benzoyl(4-(4-hexylphenyl)) = CCCCCCc1ccc(-c2ccc(C(=O)*)cc2)cc1; X1 = C[C@H](N*)B1OC2C[C@@H]3C[C@@H](C3(C)C)[C@]2(C)O1; Orn = NCCC[C@H](N)C(=O)O
# Tests used:
# HepG2 = experiment: Cytotoxicity against human HepG2 cells after 72 hrs by FMSA; assay type: cell-based; settings: HepG2, 72 h
# In short: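 HepG2 (ATCC) grown in EMEM with 10% FBS, pen/strep, 2 mM L-glutamine, used up to 20 passages. Seeded at 1000 cells/well, cultured overnight, then dosed acoustically from DMSO stocks. Eight two-fold dilutions in duplicate from top 64 or 32 µM; 72 h at 37 °C, 5% CO2. Fluorescein diacetate hydrolysis read at ex 485/em 530 nm; IC50 by non-linear regression.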
# [1] = target: Signal peptidase I (Escherichia coli K-12) (UniProt P00803); experiment: Inhibition of Escherichia coli type 1 signal peptidase lepB assessed as residual activity at 0.0024 uM preincubated for 10 mins followed by Dabcyl-VGGTATAYGAFSRPGLE-(EDANS)-OH substrate addition measured after 2 hrs by FRET based assay (reference value: 100%)
# Chain of Signal peptidase I (Escherichia coli K-12) (P00803 whole entry): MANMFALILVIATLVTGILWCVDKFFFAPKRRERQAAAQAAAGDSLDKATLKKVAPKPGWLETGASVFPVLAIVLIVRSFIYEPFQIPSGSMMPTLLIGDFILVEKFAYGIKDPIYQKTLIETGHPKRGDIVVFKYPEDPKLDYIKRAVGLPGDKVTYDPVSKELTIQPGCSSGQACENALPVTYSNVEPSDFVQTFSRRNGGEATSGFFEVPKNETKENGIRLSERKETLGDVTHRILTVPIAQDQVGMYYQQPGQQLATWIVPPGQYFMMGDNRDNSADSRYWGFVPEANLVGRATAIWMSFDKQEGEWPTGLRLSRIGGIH
# In short: (§1)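 EcLepB (about 50 nM estimated) preincubated 10 min with compound. Reaction started with Dabcyl/EDANS FRET peptide at 8 µM final (Km 20 µM). Fluorescence followed continuously at 535 nm, 22 °C, for 2 h. Cleavage rates plotted against inhibitor concentration; IC50 from non-linear regression of sigmoidal dose-response curves.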
# [2] = target: Signal peptidase I (Escherichia coli K-12) (UniProt P00803); experiment: Inhibition of Escherichia coli type 1 signal peptidase lepB assessed as residual activity at 0.0195 uM preincubated for 10 mins followed by Dabcyl-VGGTATAYGAFSRPGLE-(EDANS)-OH substrate addition measured after 2 hrs by FRET based assay (reference value: 100%); in short: as §1
# Escherichia coli [3] = experiment: Antibacterial activity against Escherichia coli D22 CGSG 5163 harboring Ips mutant after 16 to 20 hrs by broth microdilution method; assay type: functional
# In short: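 Broth microdilution in cation-adjusted Mueller-Hinton II broth, following EUCAST and CLSI guidelines. Two-fold series at final concentrations 64 down to 0.25 µg/mL, with medium-only and growth controls. Inoculum from fresh colonies (18-24 h, 35 °C ± 2 °C) adjusted to 0.5 McFarland, final ≈5 × 10^5 CFU/mL. Plates incubated unshaken 16-20 h at 35 °C ± 2 °C. MIC read visually as complete inhibition of growth.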
# [4] = target: Signal peptidase I (Escherichia coli K-12) (UniProt P00803); experiment: Inhibition of Escherichia coli type 1 signal peptidase lepB assessed as residual activity at 2.5 uM preincubated for 10 mins followed by Dabcyl-VGGTATAYGAFSRPGLE-(EDANS)-OH substrate addition measured after 2 hrs by FRET based assay (reference value: 100%); in short: as §1
# [5] = target: Signal peptidase I (Escherichia coli K-12) (UniProt P00803); experiment: Inhibition of Escherichia coli type 1 signal peptidase lepB assessed as residual activity at 0.0049 uM preincubated for 10 mins followed by Dabcyl-VGGTATAYGAFSRPGLE-(EDANS)-OH substrate addition measured after 2 hrs by FRET based assay (reference value: 100%); in short: as §1
# [6] = target: Signal peptidase I (Escherichia coli K-12) (UniProt P00803); experiment: Inhibition of Escherichia coli type 1 signal peptidase lepB assessed as residual activity at 1.25 uM preincubated for 10 mins followed by Dabcyl-VGGTATAYGAFSRPGLE-(EDANS)-OH substrate addition measured after 2 hrs by FRET based assay (reference value: 100%); in short: as §1
# [7] = target: Signal peptidase I (Escherichia coli K-12) (UniProt P00803); experiment: Inhibition of Escherichia coli type 1 signal peptidase lepB assessed as residual activity at 0.0391 uM preincubated for 10 mins followed by Dabcyl-VGGTATAYGAFSRPGLE-(EDANS)-OH substrate addition measured after 2 hrs by FRET based assay (reference value: 100%); in short: as §1
# [8] = target: Signal peptidase I (Escherichia coli K-12) (UniProt P00803); experiment: Inhibition of Escherichia coli type 1 signal peptidase lepB assessed as residual activity at 0.625 uM preincubated for 10 mins followed by Dabcyl-VGGTATAYGAFSRPGLE-(EDANS)-OH substrate addition measured after 2 hrs by FRET based assay (reference value: 100%); in short: as §1
# [9] = target: Signal peptidase I (Escherichia coli K-12) (UniProt P00803); experiment: Inhibition of Escherichia coli type 1 signal peptidase lepB assessed as residual activity at 0.0012 uM preincubated for 10 mins followed by Dabcyl-VGGTATAYGAFSRPGLE-(EDANS)-OH substrate addition measured after 2 hrs by FRET based assay (reference value: 100%); in short: as §1
# [10] = target: Signal peptidase I (Escherichia coli K-12) (UniProt P00803); experiment: Inhibition of Escherichia coli type 1 signal peptidase lepB assessed as residual activity at 0.3125 uM preincubated for 10 mins followed by Dabcyl-VGGTATAYGAFSRPGLE-(EDANS)-OH substrate addition measured after 2 hrs by FRET based assay (reference value: 100%); in short: as §1
# Pseudomonas aeruginosa [11] = experiment: Antibacterial activity against Pseudomonas aeruginosa PAO1 after 16 to 20 hrs by broth microdilution method; assay type: functional
# In short: (§2)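 Broth microdilution in cation-adjusted Mueller-Hinton II per EUCAST/CLSI; two-fold compound series 64 down to 0.25 µg/mL final. Inoculum from fresh colonies (non-selective agar, 18-24 h, 35 ± 2 °C), adjusted to 0.5 McFarland, diluted to about 5 × 10^5 CFU/mL final. Static incubation 16-20 h at 35 ± 2 °C; MIC read visually as complete growth inhibition against medium-only wells.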
# Pseudomonas aeruginosa [12] = experiment: Antibacterial activity against efflux defective Pseudomonas aeruginosa PAO750 after 16 to 20 hrs by broth microdilution method; assay type: functional; in short: as §2
# [13] = target: Signal peptidase I (Escherichia coli K-12) (UniProt P00803); experiment: Inhibition of Escherichia coli type 1 signal peptidase lepB assessed as residual activity at 5 uM preincubated for 10 mins followed by Dabcyl-VGGTATAYGAFSRPGLE-(EDANS)-OH substrate addition measured after 2 hrs by FRET based assay (reference value: 100%); in short: as §1
# Acinetobacter baumannii = experiment: Antibacterial activity against Acinetobacter baumannii ATCC 19606 after 16 to 20 hrs by broth microdilution method; assay type: functional; settings: ATCC 19606 = CIP 70.34 = JCM 6841; in short: as §2
# Klebsiella pneumoniae = experiment: Antibacterial activity against Klebsiella pneumoniae ATCC 13883 after 16 to 20 hrs by broth microdilution method; assay type: functional; in short: as §2
# [14] = target: Signal peptidase I (Escherichia coli K-12) (UniProt P00803); experiment: Inhibition of Escherichia coli type 1 signal peptidase lepB assessed as residual activity at 10 uM preincubated for 10 mins followed by Dabcyl-VGGTATAYGAFSRPGLE-(EDANS)-OH substrate addition measured after 2 hrs by FRET based assay (reference value: 100%); in short: as §1
# Escherichia coli [15] = experiment: Antibacterial activity against tolC deficient Escherichia coli CH3130 after 16 to 20 hrs by broth microdilution method; assay type: functional; in short: as §2
# [16] = target: Signal peptidase I (Escherichia coli K-12) (UniProt P00803); experiment: Inhibition of Escherichia coli type 1 signal peptidase lepB assessed as residual activity at 0.1563 uM preincubated for 10 mins followed by Dabcyl-VGGTATAYGAFSRPGLE-(EDANS)-OH substrate addition measured after 2 hrs by FRET based assay (reference value: 100%); in short: as §1
# Signal peptidase I = Signal peptidase I (Escherichia coli K-12, UniProt P00803); experiment: Inhibition of Escherichia coli type 1 signal peptidase lepB preincubated for 10 mins followed by Dabcyl-VGGTATAYGAFSRPGLE-(EDANS)-OH substrate addition measured after 2 hrs by FRET based assay; in short: as §1
# Chain of Signal peptidase I (P00803 whole entry): as above
# Staphylococcus aureus = experiment: Antibacterial activity against Staphylococcus aureus ATCC 29213 after 16 to 20 hrs by broth microdilution method; assay type: functional; in short: as §2
# Escherichia coli [17] = experiment: Antibacterial activity against Escherichia coli ATCC 25922 after 16 to 20 hrs by broth microdilution method; assay type: functional; in short: as §2
# [18] = target: Signal peptidase I (Escherichia coli K-12) (UniProt P00803); experiment: Inhibition of Escherichia coli type 1 signal peptidase lepB assessed as residual activity at 0.0006 uM preincubated for 10 mins followed by Dabcyl-VGGTATAYGAFSRPGLE-(EDANS)-OH substrate addition measured after 2 hrs by FRET based assay (reference value: 100%); in short: as §1
# [19] = Hemolytic activity in human RBC at 100 uM after 45 mins by spectrophotometric method relative to control; assay type: ADME, cell-based, Erythrocyte; settings: red blood cells (erythrocytes), read-out: Activity
# In short: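 Heparinized human blood; red cells washed three times in Tyrode buffer pH 7.4. Compound at 100 µM final with 1% DMSO and 50% RBC, shaken (250 rpm) 45 min at 37 °C. Cells pelleted (1000 × g, 10 min); supernatant haemoglobin at 540 nm. Percent lysis relative to buffer-only and 2% Triton X-100 controls.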
# [20] = target: Signal peptidase I (Escherichia coli K-12) (UniProt P00803); experiment: Inhibition of Escherichia coli type 1 signal peptidase lepB assessed as residual activity at 0.0781 uM preincubated for 10 mins followed by Dabcyl-VGGTATAYGAFSRPGLE-(EDANS)-OH substrate addition measured after 2 hrs by FRET based assay (reference value: 100%); in short: as §1
# [21] = target: Signal peptidase I (Escherichia coli K-12) (UniProt P00803); experiment: Inhibition of Escherichia coli type 1 signal peptidase lepB assessed as residual activity at 0.0098 uM preincubated for 10 mins followed by Dabcyl-VGGTATAYGAFSRPGLE-(EDANS)-OH substrate addition measured after 2 hrs by FRET based assay (reference value: 100%); in short: as §1
smiles,measurement,setting,value
CCCCCCc1ccc(-c2ccc(C(=O)N[C@@H](CCCN)C(=O)N[C@H](C(=O)N[C@@H](C)C(=O)N[C@@H](CC(N)=O)C(=O)N[C@@H](C)B3OC4C[C@@H]5C[C@@H](C5(C)C)[C@]4(C)O3)[C@@H](C)O)cc2)cc1 (some centres not stated) ({Benzoyl(4-(4-hexylphenyl))}-[Orn]TAN-X1),IC50,HepG2,11.7 µM
same,Activity,[1],91.9%
same,Activity,[2],42.9%
same,MIC,Escherichia coli [3],0.5 µg/mL
same,Activity,[4],-0.2%
same,Activity,[5],87.3%
same,Activity,[6],8.5%
same,Activity,[7],24.9%
same,Activity,[8],-9.9%
same,Activity,[9],98.6%
same,Activity,[10],3.5%
same,MIC,Pseudomonas aeruginosa [11],64 µg/mL
same,MIC,Pseudomonas aeruginosa [12],32 µg/mL
same,Activity,[13],1.8%
same,MIC,Acinetobacter baumannii,4 µg/mL
same,MIC,Klebsiella pneumoniae,2 µg/mL
same,Activity,[14],6.3%
same,MIC,Escherichia coli [15],2 µg/mL
same,Activity,[16],-1.3%
same,IC50,Signal peptidase I,0.017 µM
same,MIC,Staphylococcus aureus,0.025 µg/mL
same,MIC,Escherichia coli [17],8 µg/mL
same,Activity,[18],114%
same,"hemolysis at 0.75 h, 100 µM",[19],11.7%
same,Activity,[20],20.5%
same,Activity,[21],70.6%
CCCCCCc1ccc(-c2ccc(C(=O)N[C@@H](CCCN)C(=O)N[C@H](C(=O)N[C@@H](C)C(=O)N[C@H]3Cc4cn(nn4)CCCN4C[C@@H]5OB(O[C@@H]5C4)[C@H](C)NC3=O)[C@@H](C)O)cc2)cc1,IC50,HepG2,4 µM
same,Activity,[1],86.2%
same,Activity,[2],68.6%
same,MIC,Escherichia coli [3],8 µg/mL
same,Activity,[4],28.1%
same,Activity,[5],80.9%
same,Activity,[6],32.8%
same,Activity,[7],47.9%
same,Activity,[8],35.3%
same,Activity,[9],85.6%
same,Activity,[10],43%
same,MIC,Pseudomonas aeruginosa [11],> 64 µg/mL
same,MIC,Pseudomonas aeruginosa [12],64 µg/mL
same,Activity,[13],14.9%
same,MIC,Acinetobacter baumannii,16 µg/mL
same,MIC,Klebsiella pneumoniae,32 µg/mL
same,Activity,[14],5.6%
same,MIC,Escherichia coli [15],8 µg/mL
same,Activity,[16],47.3%
same,IC50,Signal peptidase I,0.105 µM
same,MIC,Staphylococcus aureus,32 µg/mL
same,MIC,Escherichia coli [17],32 µg/mL
same,Activity,[18],89.5%
same,"hemolysis at 0.75 h, 100 µM",[19],17.4%
same,Activity,[20],42.8%
same,Activity,[21],76.7%
